Compound activity deposited in PubChem by several laboratories.
DTT redox prof: compounds producing H2O2 with reducing agent – biochemical, NIH compound library profiling, artefact control for MLSCN library redox annotation, primary screen. AID 878. 200,000 tested, 0.03% active. DTT-dependent redox cycling H2O2, phenol red/HRP absorbance; 100% = 100 µM peroxide control, 0% = buffer. activation, % at 10 µM;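 active = activation of at least 50% relative to the plate's high and low controls in the primary single-dose screen; inactive = activation below 50%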;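 note: compound incubated with DTT at 0.8 mM final as the reducing agent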
TNAP inh noacc: inhibitors of human TNAP without phosphate acceptor; purified TNAP, CDP-star luminescence, 30 min; inhibition, % at 20 µM; AID 1012; 200,000 tested, 0.26% active;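 active = tissue-nonspecific alkaline phosphatase inhibition above about 50% at 20 µM in the single-dose screen, limit read from the data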;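 note: 0% = DMSO negative control and 100% = EDTA positive control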
TNAP inh hi DEA: inhibitors of human TNAP at high phosphate acceptor concentration; P05186; purified TNAP, CDP-star luminescence, 1 M DEA; inhibition, % at 20 µM; 200,000 tested, 0.03% active; AID 1135;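 active = over 50% inhibition of tissue-nonspecific alkaline phosphatase at 20 µM in the single-dose screen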;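 note: plate controls were DMSO wells for no effect and EDTA-quenched wells as full inhibition for full effect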
TNAP act hi DEA: TNAP (human) activation, high acceptor | P05186 | purified TNAP, CDP-star luminescence, 1 M DEA, 30 min; stronger effect = higher value; 0 = EDTA background, 1 = DMSO-only activity | activation factor at 20 µM | 200,000 tested, under 10 active | AID 1136;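 active = activation factor at least 2 at 20 µM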
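Assay system: human TNAP; Input: enzyme diluted 1/800 final; Reagent: CDP-star luminogenic substrate at 100 µM final; Timing: 30 min, room temperature; Signal: luminescence; Evaluation: TNAP activation factor scaled between EDTA and DMSO control wells.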
G6PDH CS: L. mesenteroides G6PDH inhibition counter-screen; Purified L. mesenteroides G6PDH, diaphorase/resazurin coupled fluorescence, 45 min; AID 1020; 200,000 tested, 0.12% active; inhibition, % at 5 µM; in the data active = inhibition above about 50%
p97 inhibitor: blocks human p97 ATPase activity. P55072. recombinant p97 ATPase, Kinase-Glo ATP luminescence, 3 h. inhibition, % at 8 µM. 220,000 tested, 0.42% active; in the data active = inhibition above about 15%;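 note: 0% = DMSO vehicle and 100% = wells lacking enzyme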
Target sequence (P55072 whole entry, looked up): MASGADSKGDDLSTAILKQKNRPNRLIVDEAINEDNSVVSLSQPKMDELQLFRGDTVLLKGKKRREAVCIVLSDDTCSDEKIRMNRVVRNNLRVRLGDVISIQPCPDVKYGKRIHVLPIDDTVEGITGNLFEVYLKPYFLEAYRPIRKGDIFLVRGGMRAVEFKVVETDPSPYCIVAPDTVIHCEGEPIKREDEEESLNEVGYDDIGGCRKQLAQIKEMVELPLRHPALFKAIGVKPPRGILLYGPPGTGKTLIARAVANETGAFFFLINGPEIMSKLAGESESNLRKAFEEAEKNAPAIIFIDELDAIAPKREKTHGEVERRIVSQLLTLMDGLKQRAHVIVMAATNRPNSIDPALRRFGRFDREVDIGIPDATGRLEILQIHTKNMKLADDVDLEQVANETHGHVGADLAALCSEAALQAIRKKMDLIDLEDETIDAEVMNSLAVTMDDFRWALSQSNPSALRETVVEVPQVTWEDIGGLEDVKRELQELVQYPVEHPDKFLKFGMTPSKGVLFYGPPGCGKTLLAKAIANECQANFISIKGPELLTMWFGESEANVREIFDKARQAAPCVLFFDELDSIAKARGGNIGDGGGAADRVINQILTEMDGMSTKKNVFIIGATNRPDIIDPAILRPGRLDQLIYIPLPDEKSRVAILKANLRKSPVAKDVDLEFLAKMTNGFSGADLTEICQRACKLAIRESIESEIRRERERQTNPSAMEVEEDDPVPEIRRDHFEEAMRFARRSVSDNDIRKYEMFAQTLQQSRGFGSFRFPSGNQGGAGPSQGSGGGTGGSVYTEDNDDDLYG
p97 inh conf: human p97 ATPase inhibition, confirmation; shares compounds with p97 inhibitor; recombinant p97 ATPase, Kinase-Glo ATP luminescence; inhibition, % at 8 µM; 760 tested, 44% active;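 active = percent inhibition of p97 ATPase above a set limit, the primary screen's mean plus 3 SD, cut at about 15% in these data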;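 note: 0% = DMSO wells and 100% = wells lacking p97 protein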
* = called active by the depositor; x = no result shown; ! = not active in a repeat. This is a sample that favours compounds with a hit; in the whole collection about 0.79% have one here.

SMILES | DTT redox prof | TNAP inh noacc | TNAP inh hi DEA | TNAP act hi DEA | G6PDH CS | p97 inhibitor | p97 inh conf
CCc1ccc(NC(=O)CC2C(=O)N(c3cccc(C)c3)C(=O)N2C2CC2)cc1 (stereo not drawn) | -2 | -11 | -2 | 1 | 10 | -1 | x
Cc1nc(NC(=O)c2ccccc2)sc1-c1csc(Nc2ccc(C(=O)O)cc2)n1 | x | x | x | x | x | 15* | 15*
Cc1ccc(S(=O)c2ccc(NC(=O)C3CC3)cc2C#N)cc1 (stereo not drawn) | 11 | -16 | -5 | 1.1 | 13 | 17* | 3
O=C(CSc1nc2ccc([N+](=O)[O-])cc2s1)c1ccc2ccccc2c1 | x | x | x | x | x | 17* | 8
O=C(CSCc1cccc(CSCC(=O)Nc2ccccc2)n1)Nc1ccccc1 | 0 | -8 | -2 | 1 | -2 | -2 | x
O=[N+]([O-])c1ccc(C(O)C(CO)NC(=S)Nc2ccccc2)cc1 (stereo not drawn) | x | x | x | x | x | 16* | 9
CC1=Nc2ccccc2/C1=C/c1c(N)n2c(S(=O)(=O)CC(C)C)nsc2nc1=O | -1 | 21 | 3 | 1 | 3 | 18* | 39*
O=C(CCCSc1ccccc1)Nc1nc(-c2ccco2)c(-c2ccco2)s1 | 0 | -10 | -6 | 1.1 | -6 | -1 | x
O=C(O)c1c(C(=O)N2N=C3/C(=C/c4ccccc4)CCCC3C2c2ccccc2)cccc1[N+](=O)[O-] (stereo not drawn) | -1 | 28 | -5 | 1.1 | -3 | 1 | x
CCOC(=O)Cc1csc(NS(=O)(=O)c2ccc(OC)cc2)n1 | 7 | -9 | -2 | 1 | 4 | 5 | x
O=C1CCCC2=C1C(c1ccncc1)n1c(nc3ccccc31)N2 (stereo not drawn) | 1 | 20 | -3 | 1 | 23 | 1 | x
O=C(CSc1nc(-c2ccccc2)cc(=O)[nH]1)Nc1ccccn1 | 2 | -4 | -6 | 1.1 | 17 | -8 | x
CC(=O)c1ccc2c(c1)C1C=CCC1C(C(=O)O)N2 (stereo not drawn) | -1 | 2 | 11 | 0.9 | 7 | 20* | 30*
Cc1cc(NC(=O)c2c([N+](=O)[O-])cnn2C)no1 | 1 | -10 | -3 | 1 | 7 | 1 | x
COc1ccccc1-c1nc2ccccc2nc1-c1ccccc1OC | 0 | -18 | 0 | 1 | -5 | -5 | x
CN(C)S(=O)(=O)c1ccc2c(c1)nc(CCC(=O)O)n2C | 0 | -10 | -3 | 1 | 0 | 16* | 7
CC(C)c1ccc(/C=N/NC(=O)C(=O)NCCCN2CCOCC2)cc1 | 0 | -16 | -2 | 1 | 10 | 2 | x
CC(C)[n+]1ccn(C2=C([O-])c3ccccc3C(=O)/C2=N\S(=O)(=O)c2ccccc2)c1 | x | x | x | x | x | 7 | x
O=c1cc(-c2ccccc2)nc2cc(-c3ccco3)[nH]n12 | x | x | x | x | x | 2 | x
N=C1/C(=C\c2coc3ccccc3c2=O)C(=O)N=C2SC(c3ccncc3)=NN12 | x | x | x | x | x | 32* | 44*
Cc1c(/C=N/Nc2nc3ccccc3[nH]2)c2ccccc2n1C | x | x | x | x | x | 24* | 17*
COc1ccc(/C=C2/C(=O)N(Cc3ccccc3)N=C2C)cc1 | 0 | -2 | 3 | 1 | 11 | 33* | 5
CC(C)c1ccc(C(=O)CSc2n[nH]c(-c3ccncc3)n2)cc1 | -1 | 3 | -5 | 1 | 11 | -6 | x
COc1cc(OC)c(-c2c3cc(O)c(=O)cc-3oc3cc(O)c(O)cc23)cc1OC | 1 | -325 | 22 | 0.8 | 14 | 4 | x
COc1ccc(/C=N/NC(=O)Cn2ccnc2C)cc1OC | x | x | x | x | x | 18* | 5
CCc1nnc(NS(=O)(=O)c2ccc(NC(=S)Nc3ccc(F)cc3)cc2)s1 | 0 | 2 | 9 | 0.9 | 2 | 17* | 3
CCC(=O)Nc1ccc(Br)c(Cl)c1 | 0 | -2 | -2 | 1 | 5 | 16* | 11
Cc1c(O)ccc(C(=O)CN2CCN(Cc3ccc4c(c3)OCO4)CC2)c1O | 0 | -10 | -2 | 1 | 9 | 16* | 8
